Publication PMC10653054 (ACS Omega, 2023)

How the values were obtained:
[1] = system: caspase-3, cleaved-caspase-3, pro-caspase-3 in Panc-1 cells; test: Western blot analysis of caspase-3 proteins; assay type: cell-based, human; conditions: Panc-1, IC50 concentration, 48 h
Outline: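 Panc-1 cells were exposed to test compound and harvested after 48 h. Lysates were prepared in lysis buffer, and protein was quantified by Bradford assay. Proteins were separated on 15% SDS-PAGE, transferred to PVDF and probed with primary and secondary antibodies. β-actin was the loading control. Bands were detected by chemiluminescence and imaged.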

Panc-1 cells [2] = test: Cell cycle analysis by PI staining flow cytometry; assay type: cell-based, human; conditions: Panc-1, IC50 concentration, 48 h; control 1.82%
Panc-1 cells [3] = test: Annexin V-FITC/PI dual staining flow cytometry apoptosis assay; assay type: cell-based, human; conditions: Panc-1, treated at IC50 concentration, 48 h
Outline: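 Panc-1 cells were seeded, held overnight at 37 °C under 5% CO2, then exposed to test compound for 48 h. Untreated cells were the negative control. Cells were trypsinized, washed twice in PBS, pelleted at 1200 rpm and resuspended in binding buffer. Labelled annexin V and propidium iodide were added, and cells were incubated 15 min at room temperature in the dark. Flow cytometry followed.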

[4] = system: normal human dermal fibroblast (HDF) cells; test: MTT cytotoxicity assay, normal HDF cells; assay type: cell-based; conditions: 48 h, read-out: In vitro antiproliferative effects (IC50) HDF
Outline: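 Cells came from the National Cell Bank of Iran and were grown in RPMI-1640 or DMEM with 10% FBS at 37 °C, 5% CO2 and 100% humidity. Test compounds in 0.1% DMSO (n = 3) were incubated 48 h, then MTT for 3 h, with formazan OD read at 570 nm. Controls were 0.1% DMSO (negative) and etoposide (positive). IC50 came from dose–response curves, mean ± SE of at least three independent experiments.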

SMILES: O=c1[nH]nc(O)c2c(-c3cccc([N+](=O)[O-])c3)c3n(c12)CCn1cccc1-3 [7m, 11-Hydroxy-12-(3-nitrophenyl)-5,6-dihydropyrrolo[2″,1″:3′,4′]pyrazino[1′,2′:1,5] pyrrolo[2,3-d]pyridazin-8(9H)-one]
- caspase-3 protein level [1]: downregulation
- pro-caspase-3 protein level [1]: remained unchanged
- proportion of cells in the sub-G1 phase (Panc-1 cells [2]): 5.47%
- necrosis (Q1) (Panc-1 cells [3]; control 0.586): 0.851%
- early apoptosis (Q3) (Panc-1 cells [3]; control 4.12): 5.56%
- late apoptosis (Q2) (Panc-1 cells [3]; control 4.12): 5.45%
- live cells (Q4) (Panc-1 cells [3]; control 91.2): 88.1%
- cell apoptosis (total apoptotic cells) (Panc-1 cells [3]; untreated cells 8.24%): 11.01%
- IC50 [4]: > 100 µM
